Test results from ChEMBL document CHEMBL5150043, “Discovery of Anthranilic Acid Derivatives as Difluoromethylornithine Adjunct Agents That Inhibit Far Upstream Element Binding Protein 1 (FUBP1) Function” (J Med Chem, 2022).
The source made the active and inactive calls. The rule behind the calls is not given here.

Experiments:
L3.6pl [1] = assay: Inhibition of polyamine transport system in human L3.6pl cells assessed as reduction in [3H] spermidine uptake preincubated for 24 hrs followed by [3H]-spermidine addition and measured after 15 mins by scintillation counter method; type: cell-based; settings: time 24.25 hrs
Method in brief: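 L3.6pl cells pretreated 24 h with compound, then 3H-Spd added for 15 min; intracellular 3H-Spd measured; mean ± SD (n = 3).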

L3.6pl [2] = assay: Inhibition of polyamine transport system in human L3.6pl cells assessed as reduction in [3H] spermidine uptake preincubated for 72 hrs in presence of DFMO followed by [3H]-spermidine addition and measured after 15 mins by scintillation counter method; type: cell-based; settings: time 72.25 hrs
Method in brief: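 L3.6pl cells incubated 72 h with DFMO alone or DFMO plus compound, then 3H-Spd added for 15 min; intracellular 3H-Spd measured; mean ± SD (n = 3).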

L3.6pl [3] = assay: Decrease in intracellular polyamine level in human L3.6pl cells assessed as spermidine level at 60 uM incubated for 24 hrs by HPLC analysis; type: functional, cell-based
Method in brief: (§1)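 L3.6pl cells incubated 24 h at 37 °C with compound (60 μM) or 0.6% DMSO vehicle; native intracellular polyamines then measured; mean ± SD (n = 3).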

L3.6pl [4] = assay: Decrease in intracellular polyamine level in human L3.6pl cells assessed as putrescine level at 60 uM incubated for 24 hrs by HPLC analysis; type: functional, cell-based; method in brief: as §1
L3.6pl [5] = assay: Inhibition of FUBP1/DNA FUSE region interaction in human […] cells assessed as increase in p21 mRNA level at 20 to 60 uM incubated for 24 hrs by qRT-PCR analysis; type: cell-based; settings: dose 20-60 µM
Method in brief: (§2)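 L3.6pl cells treated 24 h with compound or matched DMSO; p21 and c-Myc mRNA by qRT-PCR, normalized to β-actin; log mean ± SD (n = 2).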

L3.6pl [6] = assay: Inhibition of FUBP1/DNA FUSE region interaction in human […] cells assessed as reduction in c-Myc FUSE DNA pull down at 60 uM incubated for 24 hrs by qRT-PCR analysis; type: cell-based
Method in brief: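 ChIP: L3.6pl cells ± compound (60 μM) 24 h; crosslinked FUBP1–DNA immunoprecipitated with FUBP1 antibody, crosslink reversed, FUSE sequence upstream of c-Myc promoter amplified by qPCR; mean fold change ± SEM (n = 2).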

[7] = Inhibition of spermidine uptake chinese hamster CHO-K1 cells assessed as decrease in cell growth by measuring cellular ATP content measured after 48 hrs in presence of DFMO and spermidine by ATPlite assay; type: functional, cell-based; settings: Cricetulus griseus, CHO-K1, 48 h
L3.6pl [8] = assay: Inhibition of FUBP1/DNA FUSE region interaction in human […] cells assessed as reduction in c-myc protein level at 20 to 60 uM incubated for 24 hrs by Western blot analysis; type: cell-based; settings: dose 20-60 µM
Method in brief: (§3)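 Western blot of L3.6pl cells after 24 h compound treatment with matched DMSO loading; c-Myc, p21 and FUBP1 probed, GAPDH as loading control; at least three independent experiments.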

L3.6pl [9] = assay: Inhibition of FUBP1/DNA FUSE region interaction in human […] cells assessed as increase in p21 protein level at 20 to 60 uM incubated for 24 hrs by Western blot analysis; type: cell-based; settings: dose 20-60 µM; method in brief: as §3
L3.6pl [10] = assay: Cytotoxicity against human L3.6pl cells assessed as cell viability measured after 72 hrs by ATPlite assay; type: toxicity, cell-based
Method in brief: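 L3.6pl human pancreatic cancer cells in 96-well format were exposed to compound alone for 72 h. Growth was expressed relative to an untreated control. MTC is the highest concentration with relative growth still >90%. […] Data come from two or more experiments, each run in triplicate (n ≥ 6).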

L3.6pl [11] = assay: Decrease in intracellular polyamine level in human L3.6pl cells assessed as spermine level at 60 uM incubated for 24 hrs by HPLC analysis; type: functional, cell-based; method in brief: as §1
[12] = Cytotoxicity against human L3.6pl cells assessed as inhibition of cell growth measured after 72 hrs by ATPlite assay; type: toxicity, cell-based
L3.6pl [13] = assay: Decrease in intracellular polyamine level in human L3.6pl cells assessed as total polyamine level at 60 uM incubated for 24 hrs by HPLC analysis; type: functional, cell-based; method in brief: as §1
L3.6pl [14] = assay: Inhibition of FUBP1/DNA FUSE region interaction in human […] cells assessed as decrease in c-myc mRNA level at 20 to 60 uM incubated for 24 hrs by qRT-PCR analysis; type: cell-based; settings: dose 20-60 µM; method in brief: as §2
CHO-K1 [15] = assay: Inhibition of spermidine uptake in chinese hamster CHO-K1 cells assessed as decrease in cell growth by measuring cellular ATP content measured after 48 hrs in presence of DFMO and spermidine by ATPlite assay; settings: Cricetulus griseus, CHO-K1, 48 h
CHO-K1 [16] = assay: Cytotoxicity against chinese hamster CHO-K1 cells assessed as decrease in cell viability measured after 48 hrs by ATPlite assay; type: toxicity, cell-based, Cricetulus griseus; settings: cho-k1, 48 h
Method in brief: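 CHO-K1 cells dosed alone in 384-well format in parallel with Assays 1 and 2; MTC taken as highest concentration giving ≥90% relative growth versus untreated control; typical error ±10% (n = 3).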

[17] = biological target: T1, Far upstream element-binding protein 1 (Homo sapiens) (UniProt Q96AE4); assay: Binding affinity to recombinant GST tagged FUBP1 KH3-KH4 domain (unknown origin) assessed as decrease in FUBP1-FUSE DNA bound complex using 5'-IRDye700 tagged TGTATATTCCCTCGGG oligonucleotide as substrate at 30 to 60 uM measured for 30 mins by Gel shift assay relative to control; settings: dose 30-60 µM, DDE = dose-dependent effect
T1 sequence (whole entry): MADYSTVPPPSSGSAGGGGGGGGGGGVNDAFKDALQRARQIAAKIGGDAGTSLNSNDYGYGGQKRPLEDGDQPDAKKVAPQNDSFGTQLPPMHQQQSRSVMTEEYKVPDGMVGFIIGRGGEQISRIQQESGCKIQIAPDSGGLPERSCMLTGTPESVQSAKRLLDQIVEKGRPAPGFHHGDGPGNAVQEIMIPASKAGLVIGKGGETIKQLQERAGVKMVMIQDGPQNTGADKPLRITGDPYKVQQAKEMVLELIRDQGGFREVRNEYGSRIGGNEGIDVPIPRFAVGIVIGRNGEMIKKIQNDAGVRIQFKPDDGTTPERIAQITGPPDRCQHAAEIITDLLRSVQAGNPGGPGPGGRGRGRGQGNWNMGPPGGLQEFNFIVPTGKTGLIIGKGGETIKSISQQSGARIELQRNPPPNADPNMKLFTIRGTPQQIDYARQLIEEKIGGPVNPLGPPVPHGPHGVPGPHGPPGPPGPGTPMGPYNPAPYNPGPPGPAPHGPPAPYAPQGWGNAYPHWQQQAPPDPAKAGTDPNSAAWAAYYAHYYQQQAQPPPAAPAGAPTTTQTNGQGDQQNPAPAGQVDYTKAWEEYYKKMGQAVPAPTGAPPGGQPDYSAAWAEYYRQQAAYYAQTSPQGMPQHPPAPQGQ

L3.6pl [18] = assay: Inhibition of polyamine uptake in human L3.6pl cells assessed as inhibition of Ant44-induced toxicity by measuring cellular ATP content at MTC measured after 72 hrs in presence of Ant44 by ATPlite assay; type: functional
Method in brief: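 L3.6pl cells, Ant44 challenge over 72 h, compound dosed up to its MTC; ECx = percentage effect at the MTC on scale from Ant44-only (50% growth) to untreated (100%); average of ≥2 experiments in triplicate (n ≥ 6).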

[19] = Inhibition of spermidine uptake in human L3.6pl cells assessed as inhibition of cell growth by measuring cellular ATP content at MTC measured after 72 hrs in presence of DFMO and spermidine by ATPlite assay; type: functional
Method in brief: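 L3.6pl cells with DFMO and spermidine over 72 h, compound dosed up to its MTC; ECx = percentage effect at the MTC on scale between DFMO-only (50%) and DFMO + Spd (100%) controls; average of ≥2 experiments in triplicate (n ≥ 6).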

| Structure (SMILES) | Activity (L3.6pl [3]) | Activity (L3.6pl [4]) | EC50 [7] | MTC (L3.6pl [10]) | IC50 at 72 h [12] | EC50 (CHO-K1 [15]) | MTC (CHO-K1 [16]) | further results |
| --- | --- | --- | --- | --- | --- | --- | --- | --- |
| CNCCCCNCCCCNCc1cc(CNCCCCNCCCCNC)cc(CNCCCCNCCCCNC)c1 | – | – | – | – | – | – | – | inhibition (L3.6pl [1]): Active; inhibition (L3.6pl [2]): Active |
| NCCCC(N)(C(=O)O)C(F)F (stereo not drawn) | Active | Active | – | – | – | – | – | – |
| COc1ccc(C(=O)Nc2ccc(N3CCN(c4cc(Cl)ccc4C)CC3)cc2C(=O)O)cc1 | Active | Active | > 40 µM | 8 µM | 16.8 µM | 8 µM | 13 µM | inhibition (L3.6pl [5]): Active; inhibition (L3.6pl [6]): Active; inhibition (L3.6pl [8]; DDE = dose-dependent effect): Dde; inhibition (L3.6pl [9]; DDE = dose-dependent effect): Dde; Activity (L3.6pl [11]): Active; Activity (L3.6pl [13]): Active; inhibition (L3.6pl [14]): Active; Activity [17]: Dde |
| COc1ccc(-c2cc(C(F)(F)F)n3nc(-c4cccs4)cc3n2)cc1OC | – | – | – | – | – | – | – | inhibition (L3.6pl [8]): Active; inhibition (L3.6pl [9]): Active |
| O=C(Nc1ccc(N2CCN(c3ccccn3)CC2)cc1C(=O)O)c1ccco1 | – | – | > 40 µM | 12 µM | > 50 µM | > 40 µM | > 40 µM | inhibition (INH) (L3.6pl [18]): 41%; inhibition (INH) [19]: 31% |
